{"source": "ChEMBL document CHEMBL1142569", "about": "“Two new hepatoprotective stilbene glycosides from Acer mono leaves” (J Nat Prod, 2005)", "key": {"Hepatocyte [1]": {"system": "Hepatocyte", "assay": "Hepatoprotective activity against H2O2-induced hepatotoxicity in Wistar rat hepatocytes assessed as reduction in glutamic pyruvate transaminase release after 1 hr relative to control", "assay_type": "functional, cell-based", "how_it_was_run": "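Hepatocytes from male Wistar rats were isolated by collagenase perfusion and cultured for one day after plating. Cells were pretreated with or without compound for 1 h, then exposed to 12 mM H2O2 for 1.5 h. GPT released into the medium was measured by the Reitman-Frankel method. Relative protection (%) = 100 × (H2O2-treated − sample)/(H2O2-treated − unchallenged control). Mean ± SD, n = 3.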"}, "Hepatocyte [2]": {"system": "Hepatocyte", "assay": "Hepatoprotective activity against H2O2-induced hepatotoxicity in Wistar rat hepatocytes assessed as reduction in glutamic pyruvate transaminase release at 100 uM after 1 hr relative to control", "assay_type": "functional, cell-based"}}, "note": "The source made the active and inactive calls. No cut-off for these calls is given here."}
{"smiles": "C[C@@H]1O[C@@H](Oc2c(-c3ccc(O)c(O)c3)oc3cc(O)cc(O)c3c2=O)[C@H](O)[C@H](O)[C@H]1O", "values": [{"measurement": "Activity", "setting": "Hepatocyte [1]", "result": "inactive"}]}
{"smiles": "O=C1C[C@@H](c2ccc(O)c(O)c2)Oc2cc(O[C@@H]3O[C@H](CO)[C@@H](O)[C@H](O)[C@H]3O)cc(O)c21", "values": [{"measurement": "Activity", "setting": "Hepatocyte [1]", "result": "inactive"}]}
{"smiles": "COc1cc(/C=C/c2ccc(O)cc2)cc(O[C@@H]2O[C@H](CO)[C@@H](O)[C@H](O)[C@H]2O)c1", "values": [{"measurement": "Activity", "setting": "Hepatocyte [1]", "result": "Active"}]}
{"smiles": "O=c1ccoc2cc(O[C@@H]3O[C@H](CO)[C@@H](O)[C@H](O)[C@H]3O)cc(O)c12", "values": [{"measurement": "Activity", "setting": "Hepatocyte [1]", "result": "inactive"}]}
{"smiles": "O=c1c(O)c(-c2ccc(O)c(O)c2)oc2cc(O)cc(O)c12", "values": [{"measurement": "Activity", "setting": "Hepatocyte [1]", "result": "Active"}]}
{"smiles": "COc1cc(/C=C/c2ccc(O)cc2)cc(O[C@@H]2O[C@H](CO[C@@H]3OC[C@](O)(CO)[C@H]3O)[C@@H](O)[C@H](O)[C@H]2O)c1", "values": [{"measurement": "Activity", "setting": "Hepatocyte [1]", "result": "Active"}]}
{"smiles": "O=C1C[C@@H](c2ccc(O)cc2)Oc2cc(O)cc(O)c21", "values": [{"measurement": "Activity", "setting": "Hepatocyte [1]", "result": "inactive"}]}
{"smiles": "O=C1C[C@@H](c2ccc(O)c(O)c2)Oc2cc(O)cc(O)c21", "values": [{"measurement": "Activity", "setting": "Hepatocyte [1]", "result": "inactive"}]}
{"smiles": "COc1cc(C2Oc3cc([C@H]4Oc5cc(O)cc(O)c5C(=O)[C@@H]4O)ccc3OC2CO)ccc1O", "note": "(stereo not given in full)", "values": [{"measurement": "Activity", "setting": "Hepatocyte [2]", "result": "Active"}]}
{"smiles": "O=C1C[C@@H](c2ccc(O)cc2)Oc2cc(O[C@@H]3O[C@H](CO)[C@@H](O)[C@H](O)[C@H]3O)cc(O)c21", "values": [{"measurement": "Activity", "setting": "Hepatocyte [1]", "result": "inactive"}]}
